Biofilm kill mix – clotrimazole potentiators killing C. albicans biofilm, primary screen, 4-compound mixtures | C. albicans biofilm persisters + clotrimazole, fluorescence viability; primary screen in compound mixtures of four per well | inhibition, % at 7.6 µM | 120,000 compounds, 0.02% hits | AID 1242, 2008;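 active = inhibition above 30.3% in the primary screen of four-compound pools, then above 30% when the compound was retested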;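 also: compounds exposed to preformed 24 h biofilms for 48 h; 0% = untreated biofilm control and 100% = clotrimazole plus chlorhexidine kill blank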
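Test system: C. albicans CAF4-2 wild-type biofilms; buffer or medium: RPMI/MOPS medium, pH 7.0; schedule: 24 h biofilm formation, then 48 h compound exposure, 37 °C; detection: Alamar Blue fluorescence; measure: percent inhibition of biofilm viability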
Arbovirus anti – antivirals against arbovirus infection, primary screen, cell-based, full library, 10K replicate subset; 200,000 compounds, 0.37% hits; inhibition, % at 10 µM; arbovirus infection cell-based antiviral screen; AID 1251, 2008; in the data active = inhibition above about 30%
WT yeast gro inh – growth inhibition of WT strain, primary screen, mitochondrial fusion inhibitor project, WT and mutant strains, chemical genetic. mitochondrial fusion phenotypic screen. inhibition, % at 10 µM. 190,000 compounds, 2.1% hits; in the data active = inhibition above about 58%; tested in S. cerevisiae
Hck-Nef inh – inhibitors of Nef-activated human Hck kinase, primary screen, biochemical, Z-Lyte FRET, 384-well, Hck-YEEI; Recombinant Hck-YEEI plus Nef, Z-Lyte FRET kinase assay; inhibition, % at 20 µM; 220,000 compounds, 0.68% hits; AID 463187, 2010;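 active = Hck-Nef kinase inhibition above about 50%, limit read from the data; inactive = inhibition below that limit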;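 also: 0% = DMSO with Hck plus Nef and 100% = Hck alone without Nef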
Target sequence (P08631 whole entry, looked up): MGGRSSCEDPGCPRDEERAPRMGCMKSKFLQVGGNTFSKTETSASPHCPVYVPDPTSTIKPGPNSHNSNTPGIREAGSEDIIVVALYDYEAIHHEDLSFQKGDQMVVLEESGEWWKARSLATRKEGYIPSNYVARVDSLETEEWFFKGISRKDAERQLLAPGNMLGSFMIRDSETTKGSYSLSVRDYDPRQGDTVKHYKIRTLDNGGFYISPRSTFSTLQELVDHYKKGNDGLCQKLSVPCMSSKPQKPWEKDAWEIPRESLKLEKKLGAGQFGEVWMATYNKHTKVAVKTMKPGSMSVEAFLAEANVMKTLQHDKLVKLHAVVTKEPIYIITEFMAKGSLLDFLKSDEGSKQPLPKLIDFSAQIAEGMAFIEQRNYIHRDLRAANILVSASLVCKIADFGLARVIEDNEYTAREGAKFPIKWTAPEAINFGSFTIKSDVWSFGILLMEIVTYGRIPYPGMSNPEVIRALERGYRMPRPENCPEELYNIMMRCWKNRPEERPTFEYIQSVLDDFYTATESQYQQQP
RAM inhibit – inhibitors of the yeast RAM network, primary screen, dse1pr::URA3 reporter, 5-FOA selection; S. cerevisiae dse1pr::URA3 reporter, 5-FOA growth OD615, 2 d; analog-sensitive cbk1-as2 kinase mutant strain; inhibition, % at 50 µM; 190,000 compounds, 1.8% hits; AID 868, 2007;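 active = inhibition above a set limit, 3 SD over mean compound inhibition, cut at about 8.4% in these data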;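 also: 0% = DMSO-only wells with no growth and 100% = 10 µM 1-NA-PP1 full growth; inhibition rescues growth on 5-FOA so higher OD means more RAM inhibition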
p47phox inh – p47phox/p22phox peptide binding inhibitors, primary screen, biochemical, uHTS, NADPH oxidase regulatory subunit | Neutrophil cytosol factor 1 (Homo sapiens), P14598 | fluorescence polarization, 2 h | inhibition, % at 24.7 µM | 220,000 compounds, 0.53% hits;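 active = inhibition above about 30%, limit read from the data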;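 also: 0% = p47phox with labelled peptide and 100% = labelled peptide alone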
RAM efflux-def – 5-FOA growth of efflux-deficient control yeast, dose response, counter-screen for RAM network inhibitor project, S. cerevisiae, OD615 | shares compounds with RAM inhibit | S. cerevisiae efflux-deficient reporter strain, 5-FOA growth OD615, 2 days | max inhibition, % | 1,200 tested, under 10 active | AID 1305, 2008; call rule not given here;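 also: plate controls were vehicle for no effect and reference inhibitor for full effect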
Active calls of the source: *; · = not tested or not shown. In the library only some 4.6% were active in any assay of this set; here they are far more common.

SMILES | Biofilm kill mix | Arbovirus anti | WT yeast gro inh | Hck-Nef inh | RAM inhibit | p47phox inh | RAM efflux-def
CC1(C)CC(C(CCN(Cc2ccccc2)C(=O)c2ccco2)c2ccc(F)cc2)CCO1 (centres undefined) | 17 | -35 | 75* | 5 | 12* | -18 | 3
O=C1c2cccc(Cl)c2C(=O)c2c1cccc2N1CCCC1 | · | · | · | 4 | · | · | ·
COc1ccc(C2=NN(S(=O)(=O)c3ccccc3)C(c3ccccc3)C2)cc1 (centres undefined) | 26 | · | · | -23 | · | -42 | ·
CC1CCCN(C(=O)C(C)Sc2nc(-c3ccccc3)cc(C(F)(F)F)n2)C1 (centres undefined) | · | -28 | 50 | -1 | 14* | -11 | 2
COc1ccccc1NC(=O)CSc1ccc(-c2cccs2)nn1 | 8 | -5 | 18 | 25 | 3 | -16 | ·
CCOc1ccc(-c2c(C(=O)N/N=C/c3ccc(OC)cc3)nnn2-c2nonc2N)cc1 | 7 | -1 | -3 | 6 | 12* | -12 | 1
Cc1ccc(CNC(=O)c2oc3ccc(S(=O)(=O)N4CCC5(CC4)OCCO5)cc3c2C)cc1 | · | 4 | 5 | 0 | 5 | -17 | ·
Cc1ccc(C)c(N2CCN(C(=O)c3cc4sccc4n3C)CC2)c1 | · | -22 | 9 | 0 | 3 | -13 | ·
Cc1ccc2nc(-c3sc4nc(C)cc(C)c4c3N)[nH]c2c1 | 8 | -6 | 10 | 9 | -2 | -2 | ·
CC1CCCCC1NC(=O)c1cncc(Br)c1 (centres undefined) | · | 4 | 9 | 0 | 1 | 1 | ·
CC(C)C(c1nnnn1Cc1ccccc1)N(Cc1ccco1)Cc1cccs1 (centres undefined) | · | -19 | 51 | -1 | 13* | -19 | 4
COC(=O)c1ccccc1Oc1nc(Cl)cc(OC)n1 | 7 | -7 | -14 | 0 | 0 | -1 | ·
CCOc1ccc(NC(=S)N2CCN(CCN3C(=O)c4cccc5cccc(c45)C3=O)CC2)cc1 | 7 | -11 | 14 | 28 | 1 | 28 | ·
O=C(CSc1nnc(-c2ccccc2Br)o1)N1CCc2ccccc2C1 | · | -1 | 7 | -5 | 17* | -16 | 2
Cc1nn(-c2cc(N3CCCCC3)ccc2N)c(=O)c2ccccc12 | 9 | 11 | 1 | 8 | -1 | 1 | ·
NC(=O)Cc1ccc(C(=O)c2ccccc2)s1 | 8 | -1 | -4 | 27 | -1 | -3 | ·
COc1ccc(/C=C/C(=O)NCC(=O)N/N=C(/CCC(=O)O)c2ccccc2)cc1 | 19 | · | · | 13 | · | -2 | ·
O=C(Cc1ccc(Cl)cc1Cl)Nc1ccc(OC(F)F)c(Cl)c1 | 17 | 22 | 21 | 0 | 3 | -11 | ·
CCCCc1ccc(-c2csc(/C(C#N)=C\c3ccco3)n2)cc1 | 16 | 7 | -6 | 4 | 15* | -39 | 9
CCCCc1ccc(-c2csc(/C(C#N)=C/c3ccc(C)o3)n2)cc1 | · | 7 | 1 | -1 | 13* | -42 | 8
O=C(CSc1nc(SCC(=O)NCc2ccccc2)n(-c2ccccc2)n1)NCc1ccccc1 | · | 8 | -5 | -2 | 36* | -10 | 2
CS/C(N)=N/N=C/c1cc(Br)cc(Br)c1O | 28 | · | · | 10 | · | -28 | ·
O=C(NCc1ccc2c(c1)OCO2)c1cc(-c2ccccn2)nc2ccccc12 | -1 | 4 | 7 | 19 | 14* | 0 | 3
CCSc1ccc(-c2nn(-c3ccccc3)cc2/C=C(/C#N)C(=O)NCCCOC)cc1 | 10 | -12 | -3 | 0 | 17* | -12 | 5
CCCSc1ccc(-c2nn(-c3ccccc3)cc2/C=C(/C#N)C(=O)NCCCOC)cc1 | 1 | -4 | -5 | 6 | 16* | -10 | 2
SMILES | Biofilm kill mix | Arbovirus anti | WT yeast gro inh | Hck-Nef inh | RAM inhibit | p47phox inh | RAM efflux-def
CCOC(=O)c1sc(NC(=O)/C=C/c2cnn(CC)c2C)c(C(=O)OCC)c1C | · | -20 | 63* | 2 | 12* | 9 | 3
Cc1ccccc1OCC(O)Cn1c2ccccc2c2ccccc21 (centres undefined) | · | -35 | 20 | 0 | 13* | -6 | 6
Cc1ccc(CN2CCN(CC(=O)N=Nc3c(O)[nH]c4ccccc34)CC2)cc1 | 15 | -2 | -12 | 2 | 2 | -7 | ·
Cc1cccc(C(=O)NCc2nnc3c4ccccc4c(-c4ccccc4)nn23)c1 | 8 | -4 | 12 | 2 | 12* | 3 | 4
Cc1ccc(/C=C2\SC(=S)N(C(Cc3ccccc3)C(=O)O)C2=O)cc1 (centres undefined) | 12 | 5 | -33 | 12 | 17* | -8 | 10
Cc1[nH]n(-c2cccc(Cl)c2)c(=O)c1C=NCC(C)C | 9 | 4 | 8 | 21 | 2 | -11 | ·
CCOC(=O)NC(=O)/C(C#N)=C\Nc1sccc1C(=O)OC | 19 | 2 | -3 | 8 | 0 | -27 | ·
CN1C(=O)[C@@H]2[C@@H]3C[C@@H]([C@H]4ON=C(c5ccccc5OCC#N)[C@@H]34)[C@@H]2C1=O | 21 | · | · | 8 | · | -3 | ·
COc1cccc(/C=C(/C(=O)OCC(=O)NC2CCCC(C)C2C)c2ccccc2)c1 (centres undefined) | 8 | -17 | 34 | -1 | 20* | -15 | 6
CCOP(=O)(OCC)c1nc(-c2cccc3ccccc23)oc1NCc1ccc(OC)cc1 | 11 | -27 | 17 | 29 | 13* | 0 | 2
O=C(/C=C/c1ccccc1)NCCSc1ccc(Cl)cc1 | · | 8 | 14 | 0 | 2 | -11 | ·
O=C(O)/C=C/c1cn(-c2ccccc2)nc1-c1cccc([N+](=O)[O-])c1 | 20 | · | · | 5 | · | -10 | ·
C=CCn1c(-c2cccn(Cc3ccc(Cl)cc3)c2=O)n[nH]c1=S | · | -1 | 6 | 0 | 13* | -3 | 9
CCN(Cc1ccccc1)S(=O)(=O)c1ccc(S(=O)(=O)N(Cc2ccccn2)Cc2ccco2)cc1 | · | -10 | 1 | -1 | 13* | -4 | 2
O=C(O)C(Cc1c[nH]c2ccccc12)N1Cc2ccccc2C1=O (centres undefined) | 1 | 9 | 3 | 3 | 5 | -3 | ·
COc1ccc(C(=O)Nc2cc(OCc3ccccc3)c(Cl)cc2Cl)cc1 | · | 2 | 12 | 0 | 15* | -11 | 2
O=C(COc1ccccc1)OC(C(=O)c1ccccc1)c1ccccc1 (centres undefined) | 11 | -2 | 5 | 2 | 12* | -5 | 25

Screening data from PubChem BioAssay.
